Test results reported in ChEMBL document CHEMBL1949496, “Synthesis of [¹⁸F]-labeled (2-(2-fluoroethoxy)ethyl)triphenylphosphonium cation as a potential agent for myocardial imaging using positron emission tomography” (Bioorg Med Chem Lett, 2012).

Key:
Blood = experiment: Biodistribution in BALB/c mouse blood at 7.4 MBq, iv after 10 mins by gamma counting; type: ADME, organism-based; details: in vivo
In short: (§1)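 Tracer given intravenously to BALB/c mice; animals sampled at 10, 30, 60 and 120 min after injection. Organ radioactivity expressed as percentage of injected dose per gram of tissue (% ID/g), n = 12.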

Nucleic Acid [1] = experiment: Ratio of drug level in BALB/c mouse heart to lung at 7.4 MBq, iv after 120 mins by gamma counter; type: ADME, organism-based; details: in vivo, 2 h
In short: (§2)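 Normal BALB/c mice were given the 18F tracer by i.v. injection. Tissues were sampled at 10, 30, 60 and 120 min. Activity is expressed as % injected dose per gram of tissue (n = 12), and organ ratios were taken from these values.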

Nucleic Acid [2] = experiment: Ratio of drug level in BALB/c mouse heart to lung at 7.4 MBq, iv after 10 mins by gamma counter; type: ADME, organism-based; details: in vivo; in short: as §2
Nucleic Acid [3] = experiment: Ratio of drug level in BALB/c mouse heart to blood at 7.4 MBq, iv after 10 mins by gamma counter; type: ADME, organism-based; details: other tissue; in short: as §2
Stomach [4] = experiment: Biodistribution in BALB/c mouse stomach at 7.4 MBq, iv after 120 mins by gamma counting; type: ADME, organism-based; details: in vivo, 2 h; in short: as §1
Spleen [5] = experiment: Biodistribution in BALB/c mouse spleen at 7.4 MBq, iv after 120 mins by gamma counting; type: ADME, organism-based; details: in vivo, 2 h; in short: as §1
Muscle tissue [6] = experiment: Biodistribution in BALB/c mouse normal muscle at 7.4 MBq, iv after 30 mins by gamma counting; type: ADME, organism-based; details: in vivo, 0.5 h; in short: as §1
Nucleic Acid [7] = experiment: Ratio of drug level in BALB/c mouse heart to liver at 7.4 MBq, iv after 60 mins by gamma counter; type: ADME, organism-based; details: in vivo, 1 h; in short: as §2
Liver [8] = experiment: Biodistribution in BALB/c mouse liver at 7.4 MBq, iv after 60 mins by gamma counting; type: ADME, organism-based; details: in vivo, 1 h; in short: as §1
Nucleic Acid [9] = experiment: Ratio of drug level in BALB/c mouse heart to lung at 7.4 MBq, iv after 30 mins by gamma counter; type: ADME, organism-based; details: in vivo, 0.5 h; in short: as §2
Heart [10] = experiment: Biodistribution in BALB/c mouse heart at 7.4 MBq, iv after 10 mins by gamma counting; type: ADME, organism-based; details: in vivo; in short: as §1
H9c2 [11] = experiment: Cellular uptake in rat H9c2 cells after 2 hrs by gamma counting; type: ADME, cell-based; details: h9c2, 2 h
In short: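 Radiotracer incubated with H9c2 cells at 37 °C for 0.5, 1 or 2 h. Uptake expressed as percentage of applied radioactivity; means ± SD of three measurements.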

Liver [12] = experiment: Biodistribution in BALB/c mouse liver at 7.4 MBq, iv after 10 mins by gamma counting; type: ADME, organism-based; details: in vivo; in short: as §1
Muscle tissue [13] = experiment: Biodistribution in BALB/c mouse normal muscle at 7.4 MBq, iv after 10 mins by gamma counting; type: ADME, organism-based; details: in vivo; in short: as §1
[14] = Drug uptake in Sprague-Dawley rat myocardium at 37 MBq, iv up to 1 hr by micro PET analysis; type: ADME, organism-based; details: in vivo
In short: (§3)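 Rats received the tracer intravenously and were imaged by micro-PET in coronal view at 0.5 h and 1.0 h after injection.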

Pancreas [15] = experiment: Biodistribution in BALB/c mouse pancreas at 7.4 MBq, iv after 10 mins by gamma counting; type: ADME, organism-based; details: in vivo; in short: as §1
Nucleic Acid [16] = experiment: Ratio of drug uptake in rat H9c2 cells to mouse NIH3T3 cells after 0.5 to 2 hrs by gamma counting; type: ADME, cell-based
Spleen [17] = experiment: Biodistribution in BALB/c mouse spleen at 7.4 MBq, iv after 30 mins by gamma counting; type: ADME, organism-based; details: in vivo, 0.5 h; in short: as §1
Heart [18] = experiment: Drug uptake in Sprague-Dawley rat heart at 37 MBq, iv after 1 hr by micro PET analysis; type: ADME, organism-based; details: in vivo; in short: as §3
Heart [19] = experiment: Biodistribution in BALB/c mouse heart at 7.4 MBq, iv after 60 mins by gamma counting; type: ADME, organism-based; details: in vivo, 1 h; in short: as §1
Spleen [20] = experiment: Biodistribution in BALB/c mouse spleen at 7.4 MBq, iv after 60 mins by gamma counting; type: ADME, organism-based; details: in vivo, 1 h; in short: as §1
Stomach [21] = experiment: Biodistribution in BALB/c mouse stomach at 7.4 MBq, iv after 10 mins by gamma counting; type: ADME, organism-based; details: in vivo; in short: as §1
Heart [22] = experiment: Biodistribution in BALB/c mouse heart at 7.4 MBq, iv after 120 mins by gamma counting; type: ADME, organism-based; details: in vivo, 2 h; in short: as §1
Bone = experiment: Biodistribution in BALB/c mouse bone at 7.4 MBq, iv after 30 mins by gamma counting; type: ADME, organism-based, Bone element; details: in vivo, 0.5 h; in short: as §1
Muscle tissue [23] = experiment: Biodistribution in BALB/c mouse normal muscle at 7.4 MBq, iv after 120 mins by gamma counting; type: ADME, organism-based; details: in vivo, 2 h; in short: as §1
Intestine [24] = experiment: Biodistribution in BALB/c mouse intestine at 7.4 MBq, iv after 120 mins by gamma counting; type: ADME, organism-based; details: in vivo, 2 h; in short: as §1
Spleen [25] = experiment: Biodistribution in BALB/c mouse spleen at 7.4 MBq, iv after 10 mins by gamma counting; type: ADME, organism-based; details: in vivo; in short: as §1
Pancreas [26] = experiment: Biodistribution in BALB/c mouse pancreas at 7.4 MBq, iv after 60 mins by gamma counting; type: ADME, organism-based; details: in vivo, 1 h; in short: as §1
Heart [27] = experiment: Biodistribution in BALB/c mouse heart at 7.4 MBq, iv after 30 mins by gamma counting; type: ADME, organism-based; details: in vivo, 0.5 h; in short: as §1
H9c2 [28] = experiment: Cellular uptake in rat H9c2 cells after 0.5 to 2 hrs by gamma counting in presence of CCCP; type: ADME, cell-based
In short: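 H9c2 cells incubated with radiotracer at 37 °C for 0.5, 1 or 2 h in the presence of 0.5 µM protonophore CCCP, which abolishes mitochondrial membrane potential. Uptake expressed as percentage of applied radioactivity; means ± SD of three measurements.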

Intestine [29] = experiment: Biodistribution in BALB/c mouse intestine at 7.4 MBq, iv after 60 mins by gamma counting; type: ADME, organism-based; details: in vivo, 1 h; in short: as §1
Pancreas [30] = experiment: Biodistribution in BALB/c mouse pancreas at 7.4 MBq, iv after 30 mins by gamma counting; type: ADME, organism-based; details: in vivo, 0.5 h; in short: as §1

## [18F]CCOCC[P+](c1ccccc1)(c1ccccc1)c1ccccc1
Blood
  Drug uptake: 0.64 % ID/g
Nucleic Acid [1]
  Ratio: 4.36
Nucleic Acid [2]
  Ratio: 4.58
Nucleic Acid [3]
  Ratio: > 55
Stomach [4]
  Drug uptake: 2.49 % ID/g
Spleen [5]
  Drug uptake: 1.23 % ID/g
Muscle tissue [6]
  Drug uptake: 5.27 % ID/g
Nucleic Acid [7]
  Ratio: 9.87
Liver [8]
  Drug uptake: 2.03 % ID/g
Nucleic Acid [9]
  Ratio: 3.71
Heart [10]
  Drug uptake: 35.23 % ID/g
H9c2 [11]
  Drug uptake: 0.68%
Liver [12]
  Drug uptake: 3.57 % ID/g
Muscle tissue [13]
  Drug uptake: 6.46 % ID/g
[14]
  Drug uptake: Active
Pancreas [15]
  Drug uptake: 8.8 % ID/g
Nucleic Acid [16]
  Ratio: 2
Spleen [17]
  Drug uptake: 2.81 % ID/g
Heart [18]
  Drug uptake: Active
Heart [19]
  Drug uptake: 19.96 % ID/g
Spleen [20]
  Drug uptake: 1.95 % ID/g
Stomach [21]
  Drug uptake: 3.75 % ID/g
Heart [22]
  Drug uptake: 24.27 % ID/g
Bone
  Drug uptake: 2.35 % ID/g
Muscle tissue [23]
  Drug uptake: 3.2 % ID/g
Intestine [24]
  Drug uptake: 2.66 % ID/g
Spleen [25]
  Drug uptake: 3.35 % ID/g
Pancreas [26]
  Drug uptake: 7.35 % ID/g
Heart [27]
  Drug uptake: 19.33 % ID/g
H9c2 [28]
  Drug uptake: Not Active
Intestine [29]
  Drug uptake: 4.67 % ID/g
Pancreas [30]
  Drug uptake: 5.96 % ID/g
